Legend:
Format in all cases: functional
[1] = tested on: Amaranthus; experiment: Pre-emergence herbicidal activity against Amaranthus ascendens assessed as growth inhibition at 75 g.a.i./ha applied 24 hr after seeds were sown measured after 15 days; details: read-out: GI
Method in brief: (§1)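 Weeds sown 5 mm deep in pots of greenhouse clay soil (pH 6.5, 37.5% clay, CEC 12.9 cmol/kg) and grown at 22-25 °C. Water-diluted formulation was applied pre-emergence 24 h after sowing. Untreated and DMF solvent controls were included. Growth inhibition was visually rated in % against untreated controls after 15 days, as the mean of triplicates.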

[2] = tested on: Abutilon theophrasti; experiment: Pre-emergence herbicidal activity against Abutilon theophrasti (velvetleaf) assessed as growth inhibition at 75 g.a.i./ha applied 24 hr after seeds were sown measured after 15 days; details: read-out: GI; method in brief: as §1
[3] = tested on: Echinochloa crus-galli; experiment: Pre-emergence herbicidal activity against Echinochloa crus-galli (barnyard grass) assessed as growth inhibition at 75 g.a.i./ha applied 24 hr after seeds were sown measured after 15 days; details: read-out: GI; method in brief: as §1
[4] = tested on: Setaria viridis; experiment: Pre-emergence herbicidal activity against Setaria viridis (green foxtail) assessed as growth inhibition at 75 g.a.i./ha applied 24 hr after seeds were sown measured after 15 days; details: read-out: GI
Method in brief: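 Preliminary pre-emergence screen at a single rate of 75 g a.i./ha. Stock diluted with water and sprayed on greenhouse pots 24 h after seeds were sown 5 mm deep in clay soil (pH 6.5, 1.7% organic matter); grown at 22-25 °C. Untreated and DMF solvent controls included; triplicate. Visual % growth inhibition vs untreated after 15 days, averaged and banded (>80% top band).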

[5] = tested on: Echinochloa crus-galli; experiment: Post-emergence herbicidal activity against Echinochloa crus-galli (barnyard grass) assessed as growth inhibition at 75 g.a.i./ha applied at one-leaf stage measured after 15 days; details: 360 h, read-out: GI
Method in brief: (§2)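 Pot-grown weeds sown 5 mm deep in greenhouse clay soil (pH 6.5, 1.7% organic matter, CEC 12.9 cmol/kg) at 22-25 °C. Stock diluted with water and sprayed post-emergence: dicots at 2-leaf stage, monocots at 1-leaf stage. Untreated and DMF solvent controls were included. % growth inhibition was scored visually versus untreated controls after 15 days. Triplicates averaged.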

[6] = tested on: Setaria viridis; experiment: Post-emergence herbicidal activity against Setaria viridis (green foxtail) assessed as growth inhibition at 75 g.a.i./ha applied at one-leaf stage measured after 15 days; details: 360 h, read-out: GI; method in brief: as §2
[7] = tested on: Chenopodium album; experiment: Pre-emergence herbicidal activity against Chenopodium album assessed as growth inhibition at 75 g.a.i./ha applied 24 hr after seeds were sown measured after 15 days; details: read-out: GI; method in brief: as §1
[8] = tested on: Abutilon theophrasti; experiment: Post-emergence herbicidal activity against Abutilon theophrasti (velvetleaf) assessed as growth inhibition at 75 g.a.i./ha applied at two-leaf stage measured after 15 days; details: 360 h, read-out: GI; method in brief: as §2
[9] = tested on: Chenopodium album; experiment: Post-emergence herbicidal activity against Chenopodium album assessed as growth inhibition at 75 g.a.i./ha applied at two-leaf stage measured after 15 days; details: 360 h, read-out: GI; method in brief: as §2
[10] = tested on: Amaranthus; experiment: Post-emergence herbicidal activity against Amaranthus ascendens assessed as growth inhibition at 75 g.a.i./ha applied at two-leaf stage measured after 15 days; details: 360 h, read-out: GI; method in brief: as §2
[11] = tested on: Digitaria sanguinalis; experiment: Pre-emergence herbicidal activity against Digitaria sanguinalis (hairy crabgrass) assessed as growth inhibition at 75 g.a.i./ha applied 24 hr after seeds were sown measured after 15 days; details: read-out: GI; method in brief: as §1
[12] = tested on: Digitaria sanguinalis; experiment: Post-emergence herbicidal activity against Digitaria sanguinalis (hairy crabgrass) assessed as growth inhibition at 75 g.a.i./ha applied at one-leaf stage measured after 15 days; details: 360 h, read-out: GI; method in brief: as §2

SMILES | inhibition of growth at 75 g/ha [1] | inhibition of growth at 75 g/ha [2] | inhibition of growth at 75 g/ha [3] | inhibition of growth at 75 g/ha [4] | inhibition of growth at 75 g/ha [5] | inhibition of growth at 75 g/ha [6] | inhibition of growth at 75 g/ha [7] | inhibition of growth at 75 g/ha [8] | inhibition of growth at 75 g/ha [9] | inhibition of growth at 75 g/ha [10] | inhibition of growth at 75 g/ha [11] | inhibition of growth at 75 g/ha [12]
CCOC(=O)CN1C(=O)COc2cc(F)c(N3C(=O)c4ccc([N+](=O)[O-])cc4C3=O)cc21 | < 50% | < 50% | < 50% | < 50% | < 50% | < 50% | < 50% | 50% | 50% | 50% | < 50% | < 50%
COC(=O)C(C)N1C(=O)COc2cc(F)c(N3C(=O)c4ccccc4C3=O)cc21 (stereo unspecified) | < 50% | < 50% | < 50% | < 50% | 50% | 50% | < 50% | > 80% | > 80% | > 80% | < 50% | 50%
CCOC(=O)C(C)N1C(=O)COc2cc(F)c(N3C(=O)c4ccc(C)cc4C3=O)cc21 (stereo unspecified) | < 50% | < 50% | < 50% | < 50% | < 50% | < 50% | 50% | > 80% | < 50% | < 50% | < 50% | < 50%
COC(=O)CN1C(=O)COc2cc(F)c(N3C(=O)C4=C(CCCC4)C3=O)cc21 | 50% | 50% | < 50% | < 50% | 50% | 50% | 50% | > 80% | > 80% | > 80% | < 50% | 50%
COC(=O)C(C)N1C(=O)COc2cc(F)c(N3C(=O)C4=C(CCCC4)C3=O)cc21 (stereo unspecified) | 50% | > 80% | < 50% | < 50% | > 80% | > 80% | 50% | > 80% | > 80% | > 80% | < 50% | > 80%
CCOC(=O)C(C)(C)N1C(=O)C(C)Oc2cc(F)c(N3C(=O)C4=C(CCCC4)C3=O)cc21 (stereo unspecified) | 50% | < 50% | < 50% | < 50% | 50% | 50% | < 50% | > 80% | > 80% | > 80% | < 50% | 50%
CCOC(=O)CN1C(=O)COc2cc(N3C(=O)c4cc(Cl)c(Cl)cc4C3=O)c(F)cc21 | < 50% | < 50% | < 50% | < 50% | < 50% | < 50% | < 50% | < 50% | < 50% | < 50% | < 50% | < 50%
CCOC(=O)C(C)N1C(=O)COc2cc(F)c(N3C(=O)c4cc(Cl)c(Cl)cc4C3=O)cc21 (stereo unspecified) | < 50% | < 50% | < 50% | < 50% | < 50% | < 50% | < 50% | < 50% | 50% | < 50% | < 50% | < 50%

From ChEMBL document CHEMBL3045743, “Synthesis and herbicidal activity of isoindoline-1,3-dione substituted benzoxazinone derivatives containing a carboxylic ester group” (J Agric Food Chem, 2009)
